These results are taken from ChEMBL document CHEMBL4715770, “Inhibition of Low Molecular Weight Protein Tyrosine Phosphatase by an Induced-Fit Mechanism” (J Med Chem, 2016).

The target in assay [1] is T1, Tyrosine-protein phosphatase non-receptor type 22 (Homo sapiens, UniProt Q9Y2R2).
T1 sequence (Q9Y2R2 whole entry): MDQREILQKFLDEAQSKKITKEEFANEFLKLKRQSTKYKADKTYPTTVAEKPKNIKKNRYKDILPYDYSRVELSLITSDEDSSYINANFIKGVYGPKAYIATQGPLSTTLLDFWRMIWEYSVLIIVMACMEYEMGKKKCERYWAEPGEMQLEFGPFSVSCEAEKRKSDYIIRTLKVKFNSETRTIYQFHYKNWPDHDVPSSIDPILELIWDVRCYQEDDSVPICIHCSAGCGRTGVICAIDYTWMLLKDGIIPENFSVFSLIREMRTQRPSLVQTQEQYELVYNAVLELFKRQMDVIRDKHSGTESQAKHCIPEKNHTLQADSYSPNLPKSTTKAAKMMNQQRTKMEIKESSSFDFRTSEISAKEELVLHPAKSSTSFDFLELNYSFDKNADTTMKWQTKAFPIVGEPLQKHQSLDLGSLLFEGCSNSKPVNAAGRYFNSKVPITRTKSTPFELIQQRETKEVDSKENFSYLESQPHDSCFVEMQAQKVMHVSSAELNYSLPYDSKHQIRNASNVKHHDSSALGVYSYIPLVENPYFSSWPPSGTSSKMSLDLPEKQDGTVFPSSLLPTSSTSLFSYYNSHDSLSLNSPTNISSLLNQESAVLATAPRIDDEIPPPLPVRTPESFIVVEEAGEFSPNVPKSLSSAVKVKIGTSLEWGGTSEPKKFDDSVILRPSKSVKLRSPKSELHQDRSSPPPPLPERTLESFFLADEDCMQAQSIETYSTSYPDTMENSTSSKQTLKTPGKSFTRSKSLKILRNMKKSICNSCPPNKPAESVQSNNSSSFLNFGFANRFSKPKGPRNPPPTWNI
Description: Inhibition of His-tagged LYP (unknown origin) expressed in Escherichia coli BL21 cells using para-nitrophenyl phosphate as substrate incubated for 5 to 10 mins by microplate reader based spectrophotometric analysis.

Assay [2] deals with T2, Low molecular weight phosphotyrosine protein phosphatase (Homo sapiens, UniProt P24666).
T2 sequence (P24666 whole entry): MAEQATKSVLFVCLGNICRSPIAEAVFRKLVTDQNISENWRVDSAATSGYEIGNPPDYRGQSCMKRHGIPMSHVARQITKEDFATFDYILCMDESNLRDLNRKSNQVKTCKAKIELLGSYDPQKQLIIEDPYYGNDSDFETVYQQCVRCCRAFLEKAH
The assay is described as follows: Inhibition of His-tagged LMW-PTP isoform A (unknown origin) expressed in Escherichia coli BL21 cells using para-nitrophenyl phosphate as substrate incubated for 5 to 10 mins by microplate reader based spectrophotometric analysis.

Assay [3] has as its target Low molecular weight phosphotyrosine protein phosphatase (Homo sapiens) (UniProt P24666). The assay is described as follows: Inhibition of LMW-PTP isoform A in human HepG2 cells assessed as increase in insulin-induced Akt phosphorylation pretreated for 2 hrs followed by insulin stimulation and measured after 30 mins by Western blot analysis. The class given is cell-based. The conditions noted are these: dose 2-16 µM. An outline of the steps: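 HepG2 cells in DMEM with 10% FBS at 37 °C and 5% CO2 were grown to 60-80% confluence and serum-starved overnight. They were given vehicle or compound for 2 h, then 50 nM insulin for 30 min. Lysates were run on 10% SDS-PAGE and immunoblotted for phospho-AKT and total AKT with ECL detection. Densitometric pAKT/AKT ratios were normalized to vehicle.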
Background: Immunoblotting shows a protein as a band on a membrane.

The target of assay [4] is T2, Low molecular weight phosphotyrosine protein phosphatase. Description: Competitive inhibition of His-tagged LMW-PTP isoform A (unknown origin) expressed in Escherichia coli BL21 cells using para-nitrophenyl phosphate as substrate by Lineweaver-Burk plot analysis. The procedure, abridged: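 Recombinant enzyme Ni-NTA purified (Tris pH 7.8, 500 mM NaCl, 250 mM imidazole elution), then Sephadex G75. pNPP hydrolysis in 50 mM 3,3-dimethylglutarate, pH 7.0, 25 °C. Enzyme added last to mixes of varied pNPP and inhibitor concentrations, 5-10 min, NaOH quench. p-nitrophenol read at 405 nm (ε 18,000 M-1cm-1), no-enzyme blank subtracted. Ki fitted by enzyme-kinetics regression.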

pIC50, pKi: −log10 of the molar value.

One may read the pIC50 as the IC50 on a negative log10 scale, so that one unit is a factor of ten. In turn, `Cc1c(Br)cc(NC(=O)C(c2ccccc2)S(=O)(=O)O)cc1Br` (stereo not drawn) gave a negative-log IC50 (pIC50) in assay [1] below 3.70.

For the compound `O=C(Nc1cc(C(F)(F)F)cc(C(F)(F)F)c1)C(c1ccccc1)S(=O)(=O)O` (stereo not drawn), the pIC50 was 5.19 in assay [2] and below 3.70 in assay [1].

By pKi is commonly meant the Ki on a negative log10 scale, so that one unit is a factor of ten. Read a low pKi as a large Ki. In the case of `O=C(Nc1nc2ccc([N+](=O)[O-])cc2s1)C(c1ccccc1)S(=O)(=O)O` (stereo not drawn), the inhibition result in assay [3] is “Dose-dependent effect”. For the same compound, the negative logarithm of the IC50 (pIC50) was 5.68 in assay [2] and below 4.00 in assay [1]. The compound also showed a pKi in assay [4] of 6.00.

`O=C(Nc1ccc(-n2ccnc2)cc1)C(c1ccccc1)S(=O)(=O)O` (stereo not drawn): the pIC50 in assay [1] is below 4.00.
